Experimental data published in ChEMBL document CHEMBL3351727, “New praziquantel derivatives containing NO-donor furoxans and related furazans as active agents against Schistosoma mansoni” (Eur J Med Chem, 2014).
Calls of active or inactive are those of the source. No cut-off for these calls is given here.

How the values were obtained:
[1] = target: T1, Thioredoxin glutathione reductase (Schistosoma mansoni, UniProt Q962Y6); experiment: Inhibition of Schistosoma mansoni recombinant thioredoxin glutathione reductase assessed as 5-thio-2nitrobezoic acid formation after 3 mins
T1 sequence (Q962Y6 whole entry): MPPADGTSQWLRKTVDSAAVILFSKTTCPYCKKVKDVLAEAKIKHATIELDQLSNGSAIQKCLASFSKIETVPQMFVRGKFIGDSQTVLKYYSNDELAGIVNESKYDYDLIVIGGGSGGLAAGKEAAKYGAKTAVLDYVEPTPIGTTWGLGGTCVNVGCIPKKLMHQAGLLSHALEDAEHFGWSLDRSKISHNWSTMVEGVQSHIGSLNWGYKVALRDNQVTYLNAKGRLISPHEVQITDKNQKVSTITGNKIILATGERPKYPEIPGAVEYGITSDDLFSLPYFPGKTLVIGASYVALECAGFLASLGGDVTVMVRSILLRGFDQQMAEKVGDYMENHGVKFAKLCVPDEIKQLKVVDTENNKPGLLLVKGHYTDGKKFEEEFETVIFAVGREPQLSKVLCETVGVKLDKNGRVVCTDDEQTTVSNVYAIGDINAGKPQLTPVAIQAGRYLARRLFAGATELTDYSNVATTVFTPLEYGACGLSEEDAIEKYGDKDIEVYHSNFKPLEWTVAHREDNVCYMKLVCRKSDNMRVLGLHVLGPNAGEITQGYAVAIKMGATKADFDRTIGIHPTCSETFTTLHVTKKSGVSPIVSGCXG

Schistosoma mansoni [2] = experiment: Antiparasitic activity against Schistosoma mansoni cercariae infected in female Swiss-Webster mouse assessed as worm contraction at 50 uM after 24 to 48 hrs by stereomicroscopy; format: functional, organism-based
Outline: (§1)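 Adult worms were washed in RPMI 1640 with 25 mM HEPES, penicillin, streptomycin and 10% FBS, then held 15–20 per well overnight at 37°C in 5% CO₂. Medium was renewed the next day. Compounds from 10 mM DMSO stocks were added at 10 or 50 μM, with equal DMSO volumes in all wells and DMSO-only negative controls. After compound removal, morphology and mobility were followed over days.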

Schistosoma mansoni [3] = experiment: Antiparasitic activity against Schistosoma mansoni cercariae infected in female Swiss-Webster mouse assessed as worm contraction at 10 uM after 24 to 48 hrs by stereomicroscopy; format: functional, organism-based; outline: as §1
Schistosoma mansoni [4] = experiment: Antiparasitic activity against Schistosoma mansoni infected in female Swiss-Webster mouse assessed as worm killing at 50 uM after 144 hrs by stereomicroscopy
Schistosoma mansoni [5] = experiment: Antiparasitic activity against Schistosoma mansoni infected in female Swiss-Webster mouse assessed as worm killing at 10 uM after 144 hrs by stereomicroscopy
[6] = Induction of NO release in pH 7.4 buffer solution at 5:1 excess of L-cysteine after 1 hr incubation by Griess assay; format: physicochemical; conditions: pH 7.4, 1 h
Outline: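 Compound was incubated 1 hr at 37 °C in pH 7.4 buffer with a 5:1 molar excess of L-cysteine. Nitrite was measured by Griess reaction and reported as % NO₂⁻ (mol/mol) ± SE.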

Schistosoma mansoni [7] = experiment: Antiparasitic activity against Schistosoma mansoni infected in female Swiss-Webster mouse assessed as worm killing at 50 uM after 72 hrs by stereomicroscopy; format: functional, organism-based; outline: as §1
Schistosoma mansoni [8] = experiment: Antiparasitic activity against Schistosoma mansoni cercariae infected in female Swiss-Webster mouse assessed as female worm contraction at 10 uM after 24 to 48 hrs by stereomicroscopy; format: functional, organism-based; outline: as §1
Schistosoma mansoni [9] = experiment: Antiparasitic activity against Schistosoma mansoni infected in female Swiss-Webster mouse assessed as worm killing at 50 uM after 48 hrs by stereomicroscopy; format: functional
Outline: (§2)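 Adult S. mansoni worms were washed in complete RPMI 1640 with 25 mM HEPES, penicillin, streptomycin and 10% FBS. They were held 15–20 per well overnight at 37°C in 5% CO₂, then moved to fresh medium. Compounds from 10 mM DMSO stocks were added to final 10 or 50 μM. Controls received an equal volume of DMSO, and worm death was scored.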

Schistosoma mansoni [10] = experiment: Antiparasitic activity against Schistosoma mansoni infected in female Swiss-Webster mouse assessed as worm killing at 10 uM after 48 hrs by stereomicroscopy; format: functional; outline: as §2
Schistosoma mansoni [11] = experiment: Antiparasitic activity against Schistosoma mansoni infected in female Swiss-Webster mouse assessed as worm killing at 50 uM after 24 hrs by stereomicroscopy; format: functional, organism-based; outline: as §1
Schistosoma mansoni [12] = experiment: Antiparasitic activity against Schistosoma mansoni infected in female Swiss-Webster mouse assessed as worm killing at 10 uM after 96 hrs by stereomicroscopy; format: functional, organism-based; outline: as §1
Schistosoma mansoni [13] = experiment: Antiparasitic activity against Schistosoma mansoni cercariae infected in female Swiss-Webster mouse assessed as male worm contraction at 50 uM after 24 to 48 hrs by stereomicroscopy; format: functional, organism-based; outline: as §1

Row | Compound | IC50 ([1]; read-out: IC50) [µM] | Activity (Schistosoma mansoni [2]) | Activity (Schistosoma mansoni [3]) | Activity (Schistosoma mansoni [4]) [%] | Activity (Schistosoma mansoni [5]) [%] | Activity [6] [%] | Activity (Schistosoma mansoni [7]) | Activity (Schistosoma mansoni [8]) | Activity (Schistosoma mansoni [9]) | Activity (Schistosoma mansoni [10]) | IC50 [1] | Activity (Schistosoma mansoni [11]) | Activity (Schistosoma mansoni [12]) | Activity (Schistosoma mansoni [13])
1 | COC(=O)c1nonc1C(=O)N1CC(=O)N2CCc3ccccc3C2C1 (stereo not given) | > 50 | Active | Active | 18 | 15 | – | – | – | – | – | – | – | – | –
2 | N#Cc1c(C(=O)N2CC(=O)N3CCc4ccccc4C3C2)no[n+]1[O-] (stereo not given) | 0.316 | Active | – | – | 30 | 56.2 | Active | Active | – | – | – | – | – | –
3 | NC(=O)c1nonc1COc1ccc2c(c1)C1CN(C(=O)C3CCCCC3)CC(=O)N1CC2 (stereo not given) | > 50 | inactive | inactive | – | – | – | – | – | inactive | inactive | – | – | – | –
4 | N#Cc1nonc1C(=O)N1CC(=O)N2CCc3ccccc3C2C1 (stereo not given) | > 50 | Active | Active | 25 | 20 | – | – | – | – | – | – | – | – | –
5 | O=C(C1CCCCC1)N1CC(=O)N2CCc3ccc(OCCCOc4nonc4S(=O)(=O)c4ccccc4)cc3C2C1 (stereo not given) | > 50 | Active | Active | – | – | – | – | – | inactive | inactive | – | – | – | –
6 | O=C(C1CCCCC1)N1CC(=O)N2CCc3ccccc3C2C1 (racemic) [PRAZIQUANTEL] | – | Active | Active | 40 | 15 | – | – | – | – | – | Not Active | – | – | –
7 | COC(=O)c1c(C(=O)N2CC(=O)N3CCc4ccccc4C3C2)no[n+]1[O-] (stereo not given) | 0.148 | Active | Active | 50 | 23 | < 1 | – | – | – | – | – | – | – | –
8 | N#Cc1c(-c2ccccc2)no[n+]1[O-] [FUROXAN] | – | inactive | inactive | – | – | – | – | – | – | – | – | Active | Active | –
9 | NC(=O)c1nonc1C(=O)N1CC(=O)N2CCc3ccccc3C2C1 (stereo not given) | > 50 | Active | Active | 23 | 23 | – | – | – | – | – | – | – | – | –
10 | NC(=O)c1c(C(=O)N2CC(=O)N3CCc4ccccc4C3C2)no[n+]1[O-] (stereo not given) | 0.01 | Active | Active | 80 | 30 | 1.8 | – | – | – | – | – | – | – | –
11 | O=C(C1CCCCC1)N1CC(=O)N2CCc3ccc(OCCCOc4no[n+]([O-])c4S(=O)(=O)c4ccccc4)cc3C2C1 (stereo not given) | 8.5 | – | inactive | – | – | 15.7 | – | – | – | Active | – | Active | – | Active
12 | N#Cc1c(COc2ccc3c(c2)C2CN(C(=O)C4CCCCC4)CC(=O)N2CC3)no[n+]1[O-] (stereo not given) | 0.35 | Active | inactive | – | – | 33.8 | – | – | – | inactive | – | Active | – | –
13 | N#Cc1nonc1COc1ccc2c(c1)C1CN(C(=O)C3CCCCC3)CC(=O)N1CC2 (stereo not given) | > 50 | Active | inactive | – | – | – | – | – | inactive | inactive | – | – | – | –
14 | NC(=O)c1c(COc2ccc3c(c2)C2CN(C(=O)C4CCCCC4)CC(=O)N2CC3)no[n+]1[O-] (stereo not given) | 0.083 | inactive | inactive | – | – | 1.1 | – | – | inactive | inactive | – | – | – | –
